From ChEMBL document CHEMBL1130236, “Design and synthesis of imidazoline derivatives active on glucose homeostasis in a rat model of type II diabetes. 1. Synthesis and biological activities of N-benzyl-N'-(arylalkyl)-2-(4',5'-dihydro-1'H-imidazol-2'-yl)piperazines ” (1997)

Legend:
[1] = system: Rattus norvegicus; assay: The glycemia values 30 minutes after glucose administration to streptozotocin rats; assay type: functional
Summary of the method: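 Male Wistar rats (3-month, ~250 g) made diabetic with streptozotocin 35 mg/kg iv in citrate buffer; used 2 weeks later if basal glycemia was 7–10 mM. Single ip dose of 100 µmol/kg (hydrochloride salt), then iv glucose 0.5 g/kg under pentobarbital. Plasma glucose was read by analyzer at 30 min and expressed as % variation versus untreated STZ rats.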

[2] = system: Rattus norvegicus; assay: The rate of glucose disappearance between 5 and 30 minutes after glucose administration; assay type: functional, organism-based
Summary of the method: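 In the intravenous glucose tolerance test (0.5 g/kg, saphenous vein, pentobarbital anesthesia), STZ-diabetic male Wistar rats had received a single 100 µmol/kg ip dose beforehand. Plasma glucose was sampled from the tail at 5–30 min. The glucose disappearance rate K was computed over 5–30 min and expressed as % variation versus untreated STZ rats.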

[3] = system: Rattus norvegicus; assay: The incremental glycemia values after glucose administration (0.5 g/kg iv), to rats treated with streptozotocin (35 mg/kg iv); assay type: functional
Summary of the method: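 STZ (35 mg/kg iv) male Wistar rats were selected after 2 weeks with basal glycemia 7–10 mM and […]. They received 100 µmol/kg ip once before an iv glucose load. Tail blood was taken at 0, 5, 10, 15, 20 and 30 min. The glucose increment over baseline was integrated over 30 min and normalized as (treated−untreated STZ)/(untreated STZ−nondiabetic control)×100.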

[4] = system: Rattus norvegicus; assay: The incremental plasma insulin values over 30 minutes after glucose administration.; assay type: functional
Summary of the method: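 Moderately diabetic STZ Wistar rats were given 100 µmol/kg ip once, then 0.5 g/kg iv glucose under pentobarbital. Tail-vein plasma from 0–30 min was stored at −20 °C, and insulin was measured by radioimmunoassay (lower limit 19.5 pmol/L). The incremental insulin over baseline was integrated over 30 min and expressed as % variation versus untreated STZ rats.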

Structure (SMILES)	G30 [1]	K [2]	Delta G [3]	Delta I [4]
CN1CCN(Cc2ccccc2C(F)(F)F)C(C2=NCCN2)C1 (stereo not drawn)	64%	63%	94%	
CN1CCN(Cc2c(Cl)cccc2Cl)C(C2=NCCN2)C1 (stereo not drawn)	59%	107%	103%	
COc1cccc(CN2CCN(C)CC2C2=NCCN2)c1 (stereo not drawn)	68%	57%	23%	88%
CC(C)CN1CCN(Cc2ccc(Cl)cc2Cl)C(C2=NCCN2)C1 (stereo not drawn)	95%	119%	110%	623%
Clc1ccc(CN2CCN(Cc3ccc(Cl)cc3Cl)C(C3=NCCN3)C2)c(Cl)c1 (stereo not drawn)	18%	22%	0%	
CN1CCN(Cc2ccc(Cl)cc2Cl)C(C2=NCCN2)C1 (stereo not drawn)	112%		105%	221%
Clc1ccccc1CN1CCN(Cc2ccccc2Cl)C(C2=NCCN2)C1 (stereo not drawn)	0%	36%	0%	
CN1CCN(Cc2ccc(Cl)cc2Cl)CC1C1=NCCN1 (stereo not drawn)	102%	152%	34%	
CN1CCN(Cc2ccccc2Cl)C(C2=NCCN2)C1 (stereo not drawn)	103%	98%	81%	109%
CCCN1CCN(Cc2ccccc2Cl)C(C2=NCCN2)C1 (stereo not drawn)	17%	37%	0%	25%
CN1CCN(Cc2cc(Cl)cc(Cl)c2)C(C2=NCCN2)C1 (stereo not drawn)	70%	117%	0%	
CN1CCN(Cc2cccc(Cl)c2)C(C2=NCCN2)C1 (stereo not drawn)	23%	39%	0%	
Cc1ccccc1CN1CCN(C)CC1C1=NCCN1 (stereo not drawn)	48%	81%	24%	
CN1CCN(Cc2ccc(Cl)c(Cl)c2)C(C2=NCCN2)C1 (stereo not drawn)	47%	42%	36%	
Clc1ccccc1CN1CCNCC1C1=NCCN1 (stereo not drawn)	0%	11%	0%	
CN1CCN(Cc2ccc(Cl)cc2)C(C2=NCCN2)C1 (stereo not drawn)	68%	110%	0%	

Structure (SMILES)	G30 [1]	K [2]	Delta G [3]	Delta I [4]
CC(C)N1CCN(Cc2ccccc2Cl)CC1C1=NCCN1 (stereo not drawn)	96%	95%	112%	
CCCN1CCN(Cc2ccc(Cl)cc2Cl)C(C2=NCCN2)C1 (stereo not drawn)	80%	104%	24%	
c1ccc2c(c1)OCC(C1=NCCN1)O2 (stereo not drawn) [IDAZOXAN]	48%	79%	8%	
CCN1CCN(Cc2ccccc2Cl)CC1C1=NCCN1 (stereo not drawn)	50%	106%	70%	
CN1CCN(Cc2ccccc2)C(C2=NCCN2)C1 (stereo not drawn)	23%	67%	0%	16%
CCN1CCN(Cc2ccccc2Cl)C(C2=NCCN2)C1 (stereo not drawn)	38%	34%	108%	
c1ccc(CN2CCN(Cc3ccccc3)C(C3=NCCN3)C2)cc1 (stereo not drawn)	33%	43%	0%	
CN1CCN(Cc2cccc(Cl)c2Cl)C(C2=NCCN2)C1 (stereo not drawn)	36%	53%	0%	
CN1CCN(Cc2ccccc2F)C(C2=NCCN2)C1 (stereo not drawn)	52%	108%	72%	
COc1cccc(CN2CCN(C)CC2C2=NCCN2)c1OC (stereo not drawn)	58%	55%	0%	60%
c1ccc(C(CC2=NCCN2)c2ccccn2)cc1 (stereo not drawn) [MIDAGLIZOLE]	121%		32%	
CN1CCN(Cc2ccc(F)cc2F)C(C2=NCCN2)C1 (stereo not drawn)	106%	97%	102%	
COc1ccccc1CN1CCN(C)CC1C1=NCCN1 (stereo not drawn)	56%	39%	47%	
CC(C)N1CCN(Cc2ccccc2Cl)C(C2=NCCN2)C1 (stereo not drawn)	83%	44%	84%	
CN1CCN(Cc2ccccc2Cl)CC1C1=NCCN1 (stereo not drawn)	97%	148%	93%	
